The values that follow come from ChEMBL document CHEMBL1142307, “Design, synthesis, and radiosensitizing activities of sugar-hybrid hypoxic cell radiosensitizers” (Bioorg Med Chem, 2008).

Structures are written as SMILES.

Data set [1] is described as follows: Radiosensitizing activity at hypoxic mouse EMT6/KU cells assessed as enhancement ratio relative to etanidazole. It is filed as functional.
A short description of data set [2]: Partition coefficient by Shake flask method. It is filed as physicochemical. The note with it: octanol/water. Summed up: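 1 mg compound dissolved in 0.1 M phosphate buffer pH 7.40 as stock; absorbance read at 325 nm before partitioning. 3 mL stock stirred vigorously with phosphate buffer-saturated n-octanol (20–300 mL) at room temperature for 2 h. Aqueous phase absorbance at 325 nm measured after phase separation; P_oct calculated from pre/post absorbance.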

As to `CC(=O)N[C@H]1[C@H](OCCN(C)C(=O)Cn2ccnc2[N+](=O)[O-])O[C@H](COC(C)=O)[C@H](OC(C)=O)[C@@H]1OC(C)=O`, the Ratio in data set [1] was 1.47. The P (partition coefficient) in data set [2] came out at 0.051.

As to `CN(CCO[C@@H]1O[C@H](CO)[C@H](O)[C@H](O)[C@H]1O)C(=O)Cn1ccnc1[N+](=O)[O-]`, the Ratio in data set [1] came out at 1.4. This compound also displayed a P (partition coefficient) in data set [2] of less than 0.01.

For `CC(=O)OC[C@H]1O[C@H](OCCN(C)C(=O)Cn2ccnc2[N+](=O)[O-])[C@@H](OC(C)=O)[C@@H](OC(C)=O)[C@@H]1OC(C)=O`, the Ratio in data set [1] is recorded as 1.88. This compound also showed a P (partition coefficient) in data set [2] of 0.0697.

For `CN(CCO[C@@H]1O[C@H](CO)[C@@H](O)[C@H](O)[C@H]1O)C(=O)Cn1ccnc1[N+](=O)[O-]`, the Ratio in data set [1] is 1.33. This compound showed a P (partition coefficient) in data set [2] of less than 0.01.

Take `CN(CCO)C(=O)Cn1ccnc1[N+](=O)[O-]`: in data set [1], the Ratio is on record as 1.75. For the same compound, the P (partition coefficient) in data set [2] was 0.056.

As for `CN(CCO[C@H]1O[C@H](CO)[C@@H](O)[C@H](O)[C@@H]1O)C(=O)Cn1ccnc1[N+](=O)[O-]`, in data set [1], the Ratio was 1.41. In addition, the P (partition coefficient) in data set [2] was less than 0.01.

Regarding `CC(=O)OC[C@H]1O[C@@H](OCCN(C)C(=O)Cn2ccnc2[N+](=O)[O-])[C@H](OC(C)=O)[C@@H](OC(C)=O)[C@H]1OC(C)=O`, the Ratio in data set [1] is on record as 1.63. For the same compound, in data set [2], the P (partition coefficient) is 0.0355.

Take `CC(=O)OC[C@H]1O[C@@H](OCCN(C)C(=O)Cn2ccnc2[N+](=O)[O-])[C@H](OC(C)=O)[C@@H](OC(C)=O)[C@@H]1OC(C)=O`: the Ratio in data set [1] was determined as 2.3. In data set [2], this compound gave a P (partition coefficient) of 0.105.

In the case of `CC(=O)N[C@H]1[C@H](OCCN(C)C(=O)Cn2ccnc2[N+](=O)[O-])O[C@H](CO)[C@H](O)[C@@H]1O`, in data set [1], the Ratio is recorded as 1.43. In data set [2], the P (partition coefficient) is less than 0.01.
